Measurements gathered from unrelated publications.
Protocols differ between the studies behind these lines.
Cathepsin F: Cathepsin F (Homo sapiens, UniProt Q9UBX1)
ABHD6: Monoacylglycerol lipase ABHD6 (ABHD6, Homo sapiens, UniProt Q9BV23)

SMILES | target | observed | action | technique | concentration | notes | inhibition [%]
CN(C)C(=O)COC(=O)Cc1ccc(OC(=O)c2ccc(NC(=N)N)cc2)cc1 | Cathepsin F | enzyme activity | inhibitor | – | 10 µM | – | 0
Cc1ccccc1N(C)C(=O)Oc1nsnc1N1CCCCC1 | ABHD6 | enzyme activity | inhibitor | fluorescence | 1 µM | lysate | 17
CCOC(=O)c1ccc(OC(=O)CCCCCNC(=N)N)cc1 | Cathepsin F | enzyme activity | inhibitor | – | 10 µM | – | 2
Cn1cc(-c2cccc(N3CCc4c(sc5c4CC(C)(C)C5)C3=O)c2CO)cc(Nc2ccncn2)c1=O | Mast/stem cell growth factor receptor Kit (KIT, Homo sapiens, UniProt P10721, V654A) | enzyme activity | inhibitor | – | 1 µM | – | -7
CCN(CC)CCCC[C@H](NC(=O)[C@H](CC(C)C)NC(=O)[C@H](C)NC(=O)[C@H](Cc1ccccc1)NC(=O)c1ccc(C(C)(C)C)cc1)C(=O)N[C@@H](CO)C(=O)OC | Neurotensin receptor type 1 (NTSR1, Homo sapiens, UniProt P30989) | ligand displacement | – | radioligand | 10 µM | – | -10
O=C1N=C(N2CCCCN2)S/C1=C\c1ccc(F)cc1O | 5-hydroxytryptamine receptor 5A (HTR5A, Homo sapiens, UniProt P47898) | ligand displacement | – | radioligand | 10 µM | – | < 10
C#Cc1n[nH]c2c(-c3cn([C@@H](C)c4ccccc4)c(=O)[nH]c3=O)cc(F)cc12 | RAC-beta serine/threonine-protein kinase (AKT2, Homo sapiens, UniProt P31751) | enzyme activity | inhibitor | – | 0.1 µM | – | 4
CN(CCN1CCC(OC(=O)Nc2ccccc2-c2ccccc2)CC1)C(=O)c1ccc(CN2CCC(C(N)=O)CC2)cc1 | Histamine H2 receptor (Cavia porcellus, UniProt P47747) | ligand displacement | – | radioligand | 1 µM | – | 22
C[C@H](C(=O)N[C@H]1COc2ccccc2[C@@H]1S(C)(=O)=O)c1ccc(F)cc1 | D(4) dopamine receptor (DRD4, Homo sapiens, UniProt P21917, del265-296) | cell-free assay | – | – | 10 µM | – | 10
C#Cc1n[nH]c2c(-c3cn([C@@H](C)c4ccccn4)c(=O)[nH]c3=O)cc(F)cc12 | Calcium/calmodulin-dependent protein kinase type 1 (CAMK1, Homo sapiens, UniProt Q14012) | enzyme activity | inhibitor | – | 0.1 µM | – | 5.7
Cn1cc(-c2cc(F)cc(N3CCn4c(cc5c4CCCC5)C3=O)c2CO)cc(Nc2ccc(N3CCN(C4COC4)CC3)cn2)c1=O | Beta-adrenergic receptor kinase 1 (GRK2, Homo sapiens, UniProt P25098) | enzyme activity | inhibitor | – | 0.1 µM | – | -1
COc1ccc(S(=O)(=O)N2CCCCC2)cc1C | D(4) dopamine receptor (DRD4, Homo sapiens, UniProt P21917) | ligand displacement | – | radioligand | 10 µM | – | < 30
N=C(N)c1ccc2cc(OC(=O)c3ccc(N=C(N)N)cc3)ccc2c1 | Cathepsin F | enzyme activity | inhibitor | – | 10 µM | – | 0
CN(C(=O)Oc1nsnc1N1CCCCC1)c1ccc(C#N)cc1 | ABHD6 | enzyme activity | inhibitor | fluorescence | 1 µM | lysate | 15
